An excerpt weighted towards active compounds, which were near 3.5% of everything screened.
MrgX1 PAM – positive allosteric modulators of MrgX1, primary screen, HEK293 cells, Fluo-4 calcium flux. FDSS; active compounds read high. B-score at 10 µM. AID 588675, 2011. hit rate 0.63% among 310,000. Mas-related G-protein coupled receptor member X1 (Homo sapiens), Q96LB2;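 active = plate-corrected calcium response at least 3 library SD above typical, normal starting fluorescence, not activating the receptor alone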;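 note: compound read alongside a low EC10 to EC30 dose of BAM8-22 agonist; peak minus trough fluorescence over baseline measured at the second addition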
Target sequence (Q96LB2 whole entry, looked up): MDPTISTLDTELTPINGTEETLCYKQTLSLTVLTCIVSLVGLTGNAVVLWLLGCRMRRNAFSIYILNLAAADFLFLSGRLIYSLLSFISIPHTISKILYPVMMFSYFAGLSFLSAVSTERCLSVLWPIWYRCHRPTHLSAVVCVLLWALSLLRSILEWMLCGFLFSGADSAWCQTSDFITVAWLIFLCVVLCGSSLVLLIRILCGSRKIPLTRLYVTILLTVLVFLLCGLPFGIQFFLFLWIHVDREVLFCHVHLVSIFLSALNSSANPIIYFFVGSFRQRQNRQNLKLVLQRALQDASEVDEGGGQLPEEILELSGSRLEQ
MrgX1 agonist – agonists of human MrgX1 receptor, primary screen, HEK293 cells, Fluo-4 calcium flux; Fluo-4 calcium fluorescence, agonist mode; active compounds read high; Mas-related G-protein coupled receptor member X1 (Homo sapiens), Q96LB2; B-score at 10 µM; hit rate 0.44% among 310,000;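 active = calcium response B-score plate-corrected fluorescence ratio at least 3 library SD, with starting fluorescence B-score inside 5 SD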
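Material: HEK293 cells stably expressing human MrgX1 receptor | Quantity: 15,000 cells per well | Times: Cells plated overnight, dye loaded 0.5 h 37 °C, 0.5 h room temperature | Measured by: Kinetic Fluo-4 NW fluorescence of intracellular calcium | Control set: Positive and negative controls per plate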
MrgX1 antagonist – antagonists of human MrgX1 receptor, primary screen, HEK293 cells, Fluo-4 calcium flux; hit rate 1.3% among 310,000; B-score at 10 µM; BAM8-22 antagonism; active compounds read low; Mas-related G-protein coupled receptor member X1 (Homo sapiens), Q96LB2; AID 588676, 2011;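 active = calcium-response B-score plate-corrected more than 3 library SD below zero, starting fluorescence within 5 deviations, no agonist response on first addition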;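 note: peak minus trough fluorescence over baseline after final BAM8-22 challenge near maximal dose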
RGS4 inh – RGS4 inhibitors, primary screen, cell-based, HEK293 M3R inducible RGS4, calcium flux; Regulator of G-protein signaling 4 (Homo sapiens), P49798; Fluo-4 calcium flux; active compounds read high; triggered by carbachol at its EC20; B-score at 10 µM; hit rate 0.45% among 310,000; AID 463165, 2010;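 active = B-score, a plate-corrected calcium signal, over three deviations above library mean, with baseline fluorescence within five deviations of library mean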;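 note: RGS4 expression induced by doxycycline in cells with stable M3 receptor; B-score is computed from the integrated fluorescence ratio over baseline after carbachol; higher B-score means a larger calcium signal and so more RGS4 inhibition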
Target sequence (P49798 whole entry, looked up): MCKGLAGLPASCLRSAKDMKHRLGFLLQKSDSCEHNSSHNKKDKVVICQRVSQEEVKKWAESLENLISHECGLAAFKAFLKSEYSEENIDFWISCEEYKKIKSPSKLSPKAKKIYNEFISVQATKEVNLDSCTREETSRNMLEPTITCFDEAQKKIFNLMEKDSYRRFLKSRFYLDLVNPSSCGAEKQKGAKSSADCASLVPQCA
RGS4 act – RGS4 potentiators or activators, primary screen, cell-based, HEK293 M3R inducible RGS4, calcium flux; carbachol calcium flux Fluo4; active compounds read low; B-score at 10 µM; hit rate 0.92% among 310,000; AID 463111, 2010;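 active = B-score of the integrated calcium signal more than 4 SD below the library mean, with starting fluorescence not abnormally high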;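 note: negative B-score means reduced calcium response which marks RGS4 activation or potentiation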
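System – HEK293 FlpIn-TREx cells, stable M3R, doxycycline-inducible RGS4 · Reagent – ECmax carbachol challenge · Times – compound preincubation 20 min at room temperature before agonist · Technique – Fluo4 fluorescence kinetic imaging of calcium · Measure – B score of integrated Fluo4 ratio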
RGS4 act valid – reduced carbachol calcium response, RGS4-induced M3R cells, confirmation, RGS4 activator project, cell-based, HEK293 M3R/RGS4 inducible, calcium flux, duplicate | shares compounds with RGS4 act | carbachol calcium flux Fluo4 | inhibition, % at 10 µM | hit rate 89% among 1,100 | AID 602282, 2012;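 active = inhibition above 3 SD of the buffer control wells, cut at about 41% in these data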;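 note: signal is the integrated peak-minus-minimum Fluo4 fluorescence over baseline ratio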
RGS4 act ctr – RGS4 activator counter-screen hit in non-induced cells; HEK293 M3R non-induced RGS4, Fluo4 calcium flux; after carbachol challenge at its EC90; inhibition, % at 10 µM; hit rate 82% among 1,100; shares compounds with RGS4 act;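 active = inhibition exceeding 3 SD of buffer-only control wells, cut at about 26% in these data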;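 note: percent drop in integrated peak-minus-baseline over baseline Fluo4 ratio after carbachol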
* marks the source's active call; other numbers are inactive results; i = inactive; x = not tested or not shown.

SMILES	MrgX1 PAM	MrgX1 agonist	MrgX1 antagonist	RGS4 inh	RGS4 act	RGS4 act valid	RGS4 act ctr
Cc1nc(Nc2ccccc2)sc1C(=O)c1ccc(F)cc1	i	i	i	i	i	x	x
N#Cc1ccsc1NC(=O)CCN1CCN(C(c2ccccc2)c2ccccc2)CC1	i	i	i	i	-9.1*	74*	84*
CN1C=CC=C/C1=C1\SC(=S)N(c2ccccc2)C1=O	i	i	i	i	i	x	x
CC1CCCCC1NC(=O)c1nnc(Cc2ccc(Cl)cc2)o1 (configuration not stated)	i	i	i	i	i	x	x
Cn1c(O)c(C(C#N)=C2N=c3ccccc3=N2)c2ccccc21	i	i	i	i	i	x	x
CCOC(=O)C1CCCN(C(=O)c2cc(-c3ccc(C)cc3)nc3ccccc23)C1 (configuration not stated)	i	i	i	i	-9.1*	48*	0
Oc1ccc(-c2nc3ccccc3s2)c(O)c1	i	i	i	i	-7.9*	0	0
NNC(=S)Nc1cccc(Cl)c1	i	i	i	i	i	x	x
COc1ccc(/C=N/NC(=O)c2cc(C(C)(C)C)[nH]n2)cc1COc1ccc(F)cc1F	i	i	i	i	-12*	74*	27*
CCOC(=O)c1cc2c(ccn2C)n1Cc1cc(C)ccc1C	i	i	i	i	-8*	85*	30*
Cc1ccc(C(=O)Nc2ccc(CN3CCCCC3)cc2)c(C)c1	i	i	i	i	-8.5*	55*	84*
Cc1ccccc1CS(=O)(=O)Cc1ccc(C(=O)NCCCN2CC(C)CC(C)C2)o1 (configuration not stated)	i	i	i	i	i	x	x
Cc1ccc2oc(=O)c3cc(C(=O)NCCCN4CCc5ccccc5C4)sc3c2c1	i	i	i	i	-7.7*	51*	84*
CCc1cccc(NC(=O)CCS(=O)(=O)c2ccc3c(c2)NC(=O)CO3)c1	i	i	i	i	i	x	x
c1ccc(COc2ccc(CNCc3cccnc3)cc2)cc1	i	i	i	i	-13*	84*	42*
COc1ccc2c(c1)C=C(CN1CCC(CO)(CCc3ccccc3)CC1)CO2	i	i	i	i	-8*	80*	84*
O=C(CNC(=O)c1ccco1)Nc1ccc(F)c(Cl)c1	i	i	i	i	i	x	x
CC(C)CC1CCCCC1OC(=O)CN1CCCCC1 (configuration not stated)	i	i	i	i	-8.5*	86*	37*
CCOC(=O)C(C(C)=O)c1c(Br)c(O)c(O)c2c(C(=O)c3ccc(C)cc3)coc12 (configuration not stated)	i	i	i	i	-9.2*	42*	39*
O=C(NCCc1ccccc1)C(c1cccs1)N(C(=O)c1csnn1)C1CC1 (configuration not stated)	i	i	i	i	i	x	x
COc1ccc(OC)c(-c2csc(NC(=O)c3ccc(F)cc3)n2)c1	i	i	i	i	-8.3*	82*	52*
Cc1ccc(-n2ncc(C#N)c2/N=C/N2CCCCCC2)cc1	i	i	i	i	i	x	x
Cc1cc(=O)oc(C)c1C(=O)NCCN1CCOCC1	i	i	i	i	i	x	x
CCc1ccc(OCCNC(=O)c2cc(SC)ccc2Cl)cc1	i	i	i	i	i	x	x
COc1cc(/C=C2\C(=N)N3N=C(C)SC3=NC2=O)cc(OC)c1OCCOc1ccccc1C	i	i	i	i	i	x	x
SMILES	MrgX1 PAM	MrgX1 agonist	MrgX1 antagonist	RGS4 inh	RGS4 act	RGS4 act valid	RGS4 act ctr
CSc1ccc(NC(=O)NCc2cccnc2)cc1	i	i	i	i	i	x	x
COC(=O)c1cccc(Nc2nc(-c3cccnc3)nc3ccccc23)c1	i	i	i	i	-8.4*	42*	0
Nc1nc(CSc2nc3ccccc3s2)nc(N2CCCCC2)n1	i	i	i	i	i	x	x
CSc1ccc2c(c1)C(N1CCN(C)CC1)Cc1ccc(F)cc1S2 (configuration not stated)	i	i	i	i	-11*	94*	90*
O=c1[nH]c(/C=C/c2cccc([N+](=O)[O-])c2)c([N+](=O)[O-])c(=O)[nH]1	i	i	i	i	i	x	x
Cc1cc(C)nc(/N=C(\N)N(Cc2ccccc2)Cc2ccccc2)n1	i	i	i	i	-8.5*	92*	95*
CC1CCCCN1CC(=O)Nc1ccc(Oc2ccccc2)cc1 (configuration not stated)	i	i	i	i	-9.1*	93*	87*
Fc1cccc(Cc2noc(CN3CCN(C4CCc5ccccc5C4)CC3)n2)c1 (configuration not stated)	i	i	i	i	-7.7*	92*	89*
CC(=O)c1ccc(N2CCN(C(=O)c3cc(-c4ccncc4)nc4ccc(Br)cc34)CC2)cc1	i	i	i	i	-9.3*	68*	0
COc1ccc(/C=C/C(=O)OCC(=O)c2ccc3c(c2)NC(=O)CO3)c(OC)c1	i	i	i	i	i	x	x
CN(C)CC(=O)N1c2ccccc2Sc2ccc(Cl)cc21	i	i	i	i	-8*	91*	69*
CCOC(=O)c1oc2ccc(CNC3CCCCC3)c(Cl)c2c1C	i	i	i	i	-7.8*	94*	92*
CC(=O)Nc1ccc(NC(=O)C(=O)c2cn(CC(=O)N3CCCC3)c3ccccc23)cc1	i	i	i	i	i	x	x
O=C(OCn1ncc(Cl)c(Cl)c1=O)c1ccc(F)cc1	i	i	i	i	i	x	x
COc1ccc(-n2c(SCC(N)=O)nc3sc4c(c3c2=O)CCN(C)C4)cc1	i	i	i	i	i	x	x
Cc1ccc(N(Cc2ccc([N+](=O)[O-])cc2)C(=O)c2ccco2)cc1C	i	i	i	i	-11*	88*	40*
O=C(CCCC(=O)N(CC(=O)NC1CCCC1)c1cccc(F)c1)Nc1ccccn1	i	i	i	i	i	x	x
Cn1ccnc1C1CCCCN1Cc1nc(Cc2cccc(C(F)(F)F)c2)no1 (configuration not stated)	i	i	i	i	-10*	78*	40*
O=C(c1ccc2c(c1)OCO2)C1CCCN(Cc2c(F)ccc(F)c2F)C1 (configuration not stated)	i	i	i	i	-7.9*	92*	58*
Cn1c(-c2ccc3c(c2)OCO3)cnc1NCc1cccc(Cl)c1	i	i	i	i	-8.9*	86*	44*
Cc1cccc2[nH]c3c(=O)n(CCN4CCNCC4)cnc3c12	i	i	i	i	i	x	x
Cn1c(N)c(C(=O)c2cc(-c3ccncc3)nc3ccccc23)c(=O)n(C)c1=O	i	i	i	i	i	x	x
